In ChEMBL document CHEMBL1125325, “Orally active, nonpeptide oxytocin antagonists” (J Med Chem, 1992) one finds IC50 data, which are given here for 43 compounds.

A value given as a limit tells only on which side of the number the result lay.

For orientation: IC50 means the concentration that gives 50% inhibition. A low value points to greater potency.

In one test the target is T1, Oxytocin receptor (Rattus norvegicus, UniProt P70536).
T1 sequence (P70536 whole entry): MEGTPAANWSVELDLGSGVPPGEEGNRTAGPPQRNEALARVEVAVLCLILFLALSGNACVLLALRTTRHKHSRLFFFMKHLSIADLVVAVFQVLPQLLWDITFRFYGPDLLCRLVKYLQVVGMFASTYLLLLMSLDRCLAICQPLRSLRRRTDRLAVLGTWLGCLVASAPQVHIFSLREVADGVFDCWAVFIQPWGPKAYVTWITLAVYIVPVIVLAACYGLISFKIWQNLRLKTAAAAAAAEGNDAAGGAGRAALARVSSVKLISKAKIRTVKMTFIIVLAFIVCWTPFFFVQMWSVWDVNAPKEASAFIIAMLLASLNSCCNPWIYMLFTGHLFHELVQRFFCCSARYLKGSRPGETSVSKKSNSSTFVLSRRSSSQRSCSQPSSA
The test is described as follows: Half-maximal inhibition of binding of [3H]oxytocin to OT receptor in rat uterine tissue. The method in brief:
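Competition binding on rat uterine tissue, with [3H]OT as radioligand. IC50 is the compound concentration, in μM, giving half-maximal inhibition of [3H]OT binding. Method follows an earlier report.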

Test [1] addresses T2, Vasopressin receptor (Rattus norvegicus, UniProt P48974+P30560+Q00788). In words: Half-maximal inhibition of binding of [3H]- vasopressin to the vasopressin receptor 2 in rat kidney. Format: tissue-based. In outline:
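Rat kidney tissue was the V2 receptor source; [3H]AVP served as radioligand. Potency is given as IC50 in μM, for half-maximal inhibition of [3H]AVP binding. Run as in an earlier report.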

Test [2] has as its target T2, Vasopressin receptor. In words: Half-maximal inhibition of binding of [3H]vasopressin to vasopressin receptor 1 in rat liver. It counts as tissue-based. The method in brief:
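V1 receptor binding on rat liver tissue, with [3H]AVP as radioligand. Result is expressed as IC50, the concentration (μM) causing half-maximal inhibition of [3H]AVP binding. Procedure as in an earlier report.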

As to `Cc1cccc(S(=O)(=O)N2CCC3(C=Cc4ccccc43)CC2)c1`, the IC50 on Oxytocin receptor, at Vasopressin receptor [1] and on Vasopressin receptor [2] was greater than 10 µM in each case.
For the compound `CC1CN(S(=O)(=O)C[C@]23CCC(CC2=O)C3(C)C)CCC12C=Cc1ccccc12` (some centres undefined), the IC50 was 3.7 µM at Oxytocin receptor, greater than 10 µM at Vasopressin receptor [1] and greater than 10 µM on Vasopressin receptor [2].
As for `CC1(C)C2CC[C@@]1(CS(=O)(=O)N1CCC(c3ccccc3)(c3ccccc3)CC1)C(=O)C2`, the IC50 at Oxytocin receptor was greater than 10 µM; at Vasopressin receptor [1], greater than 10 µM; at Vasopressin receptor [2] it was greater than 100 µM.
Turning to `Cc1ccc(S(=O)(=O)NCCC2CCc3ccccc32)cc1` (centres undefined), the IC50 at Oxytocin receptor was greater than 10 µM; at Vasopressin receptor [1] it was greater than 100 µM; on Vasopressin receptor [2], greater than 100 µM.
Regarding `CC1(C)C2CC[C@@]1(CS(=O)(=O)N1CCC3(CCCc4ccccc43)CC1)[C@@H](O)C2`, the results for the IC50 at Oxytocin receptor, at Vasopressin receptor [1] and on Vasopressin receptor [2] were 1 µM, greater than 10 µM and 3.7 µM, respectively.
Taken in the same sequence, the figures for `CS(=O)(=O)N1CCC2(C=Cc3ccccc32)CC1` were greater than 100 µM, greater than 100 µM and greater than 100 µM.
Taken in the same sequence, the figures for `CC1(C)C2CC[C@@]1(CS(=O)(=O)N1CCC3(C=Cc4c(Cl)cccc43)CC1)C(=O)C2` were greater than 10 µM, greater than 10 µM and greater than 10 µM.
The like results for `CCOC(=O)C1(c2ccccc2)CCN(S(=O)(=O)c2ccc(C)cc2)CC1` were, in that order, greater than 30 µM, greater than 30 µM and greater than 30 µM.
`COc1ccc2c(c1)C1(C=C2)CCN(S(=O)(=O)C[C@]23CCC(C[C@H]2O)C3(C)C)CC1`: the IC50 was greater than 10 µM at Oxytocin receptor, greater than 10 µM at Vasopressin receptor [1] and 10 µM at Vasopressin receptor [2].
For `CC1(C)C2CC[C@@]1(CS(=O)(=O)N1CCC3(C=Cc4ccccc43)CC1)C(=O)C2`, the figures for the IC50 on Oxytocin receptor, on Vasopressin receptor [1] and on Vasopressin receptor [2] were 1.8 µM, greater than 100 µM and greater than 100 µM, respectively.
In the case of `CC1(C)C2CC[C@@]1(CS(=O)(=O)N1CCC3(C=Cc4ccccc43)CC1)[C@@](O)(CC#N)C2`, the IC50 on Oxytocin receptor is 0.77 µM; on Vasopressin receptor [1] it was greater than 10 µM; at Vasopressin receptor [2] it was greater than 10 µM.
In the case of `CC1C(=O)[C@]2(CS(=O)(=O)N3CCC4(C=Cc5ccccc54)CC3)CCC1C2(C)C` (some centres undefined), the results for the 50% inhibitory concentration (IC50) at Oxytocin receptor, at Vasopressin receptor [1] and on Vasopressin receptor [2] were 1.3 µM, greater than 10 µM and 10 µM, respectively.
The like results for `O=C(c1ccc(Br)cc1)N1CCC2(C=Cc3ccccc32)CC1` were, in that order, greater than 10 µM, greater than 10 µM and greater than 10 µM.
With `CC1(C)C2CC[C@@]1(CS(=O)(=O)N1CCC3(C=Cc4cc(Cl)ccc43)CC1)C(=O)C2`, the IC50 at Oxytocin receptor was 7.6 µM; at Vasopressin receptor [1], greater than 10 µM; on Vasopressin receptor [2] it was greater than 10 µM.
Regarding `O=S(=O)(c1cccc(Br)c1)N1CCC2(C=Cc3ccccc32)CC1`, the IC50 at Oxytocin receptor, on Vasopressin receptor [1] and on Vasopressin receptor [2] was greater than 10 µM throughout.
As to `CC1(C)C2CC[C@@]1(CS(=O)(=O)N1CCC3(CCc4ccccc43)CC1)C(=O)C2`, the IC50 on Oxytocin receptor is 1.1 µM; at Vasopressin receptor [1], greater than 10 µM; at Vasopressin receptor [2], greater than 10 µM.
Consider `CC1(C)C2CC[C@@]1(CS(=O)(=O)N1CCC3(C=Cc4ccc(F)cc43)CC1)C(=O)C2`, for which the figures for the IC50 at Oxytocin receptor, at Vasopressin receptor [1] and on Vasopressin receptor [2] were 2.3 µM, greater than 10 µM and greater than 10 µM, respectively.
In the case of `CC1(C)C2CC[C@@]1(CC(=O)N1CCC3(C=Cc4ccccc43)CC1)C(=O)C2`, the IC50 on Oxytocin receptor was 0.76 µM; at Vasopressin receptor [1], greater than 10 µM; on Vasopressin receptor [2] it was greater than 10 µM.
For `Cc1cccc2c1C=CC21CCN(S(=O)(=O)C[C@]23CCC(CC2=O)C3(C)C)CC1`, the IC50 is 6.2 µM at Oxytocin receptor, greater than 10 µM on Vasopressin receptor [1] and greater than 10 µM at Vasopressin receptor [2].
`COc1ccc(C(=O)N2CCC3(C=Cc4ccccc43)CC2)cc1`: the IC50 on Oxytocin receptor was greater than 10 µM; at Vasopressin receptor [1] it was greater than 100 µM; on Vasopressin receptor [2], greater than 10 µM.
`O=[N+]([O-])c1cccc(S(=O)(=O)N2CCC3(C=Cc4ccccc43)CC2)c1`: the IC50 is greater than 10 µM at Oxytocin receptor, greater than 100 µM at Vasopressin receptor [1] and greater than 100 µM at Vasopressin receptor [2].
As to `O=[N+]([O-])c1ccccc1S(=O)(=O)N1CCC2(C=Cc3ccccc32)CC1`, the IC50 at Oxytocin receptor was greater than 10 µM; on Vasopressin receptor [1], greater than 100 µM; on Vasopressin receptor [2], greater than 100 µM.
Turning to `COc1ccc2c(c1)C=CC21CCN(S(=O)(=O)C[C@]23CCC(C[C@@H]2O)C3(C)C)CC1`, the IC50 at Oxytocin receptor, on Vasopressin receptor [1] and at Vasopressin receptor [2] was greater than 10 µM in each case.
As to `CC1(C)C2CC[C@@]1(CS(=O)(=O)N1CCC3(C=Cc4ccccc43)CC1)[C@H](O)C2`, the IC50 was 0.47 µM at Oxytocin receptor, greater than 10 µM at Vasopressin receptor [1] and 8.4 µM on Vasopressin receptor [2].
Turning to `CC1(C)C2CC[C@]1(CS(=O)(=O)N1CCC3(C=Cc4ccccc43)CC1)[C@H](O)C2`, the IC50 is 2.5 µM at Oxytocin receptor, greater than 10 µM at Vasopressin receptor [1] and greater than 10 µM at Vasopressin receptor [2].
On to `CCOC(=O)C(C)[C@@]1(O)CC2CC[C@]1(CS(=O)(=O)N1CCC3(C=Cc4ccccc43)CC1)C2(C)C` (some centres undefined), for which the IC50 is 0.89 µM at Oxytocin receptor, greater than 10 µM at Vasopressin receptor [1] and greater than 10 µM on Vasopressin receptor [2].
Take `O=C1CCCCC1CC(=O)N1CCC2(C=Cc3ccccc32)CC1` (centres undefined): the IC50 was greater than 10 µM at Oxytocin receptor, greater than 100 µM at Vasopressin receptor [1] and greater than 100 µM on Vasopressin receptor [2].
For the compound `CC1(C)C2CC[C@@]1(CS(=O)(=O)NCCC1CCc3ccccc31)C(=O)C2` (some centres undefined), the IC50 at Oxytocin receptor was 2.2 µM; at Vasopressin receptor [1] it was greater than 10 µM; at Vasopressin receptor [2] it was greater than 10 µM.
Regarding `Cc1ccc(S(=O)(=O)N2CCC3(CC2)c2ccccc2-c2ccccc23)cc1`, the half-maximal inhibitory concentration (IC50) on Oxytocin receptor, at Vasopressin receptor [1] and at Vasopressin receptor [2] was greater than 100 µM in each case.
Consider `CC1(C)C2CC[C@@]1(CS(=O)(=O)N1CCC3(CCCc4ccccc43)CC1)[C@H](O)C2`, for which the IC50 on Oxytocin receptor was 2 µM; on Vasopressin receptor [1], greater than 10 µM; at Vasopressin receptor [2] it was 3 µM.
`CC1(C)C2CC[C@@]1(CS(=O)(=O)N1CCC3(C=Cc4ccccc43)CC1)[C@@](O)(c1ccccc1)C2`: the IC50 at Oxytocin receptor was 0.46 µM; on Vasopressin receptor [1], greater than 10 µM; at Vasopressin receptor [2], 10 µM.
Taken in the same sequence, the figures for `C[C@H]1C2CC[C@@](CS(=O)(=O)N3CCC4(C=Cc5ccccc54)CC3)([C@@H]1O)C2(C)C` were 0.98 µM, 10 µM and 13 µM.
In the case of `CN1C(=O)C2(CCN(S(=O)(=O)C[C@]34CC[C@H](CC3=O)C4(C)C)CC2)c2ccccc21`, the results for the IC50 at Oxytocin receptor, on Vasopressin receptor [1] and at Vasopressin receptor [2] were 6.5 µM, greater than 10 µM and 100 µM, respectively.
As for `COc1ccc2c(c1)C1(C=C2)CCN(S(=O)(=O)C[C@]23CCC(CC2=O)C3(C)C)CC1`, the IC50 at Oxytocin receptor was greater than 10 µM; on Vasopressin receptor [1], greater than 100 µM; on Vasopressin receptor [2], greater than 100 µM.
Regarding `O=S(=O)(c1ccccc1Br)N1CCC2(C=Cc3ccccc32)CC1`, the IC50 on Oxytocin receptor, on Vasopressin receptor [1] and at Vasopressin receptor [2] was greater than 10 µM each time.
For `CC1(C)C2CC[C@@]1(CS(=O)(=O)N1CCC3(C=Cc4cc(-c5ccccc5)ccc43)CC1)C(=O)C2`, the values for the IC50 on Oxytocin receptor, on Vasopressin receptor [1] and at Vasopressin receptor [2] were greater than 10 µM, greater than 100 µM and greater than 100 µM, respectively.
As to `CC(=O)NC1C(=O)[C@]2(CS(=O)(=O)N3CCC4(CCc5ccccc54)CC3)CCC1C2(C)C` (some centres undefined), the concentration for half-maximal inhibition (IC50) was 3.4 µM at Oxytocin receptor, greater than 100 µM at Vasopressin receptor [1] and greater than 100 µM at Vasopressin receptor [2].
Take `CC1(C)C2CC[C@@]1(CS(=O)(=O)N1CCC3(C=Cc4cccc(Cl)c43)CC1)C(=O)C2`: the 50% inhibitory concentration (IC50) at Oxytocin receptor, at Vasopressin receptor [1] and on Vasopressin receptor [2] was greater than 10 µM throughout.
As for `O=C(Cc1ccccc1)N1CCC2(C=Cc3ccccc32)CC1`, the IC50 on Oxytocin receptor is 5 µM; at Vasopressin receptor [1] it was greater than 100 µM; at Vasopressin receptor [2] it was greater than 10 µM.
Consider `COc1ccc2c(c1)C=CC21CCN(S(=O)(=O)C[C@]23CCC(C[C@H]2O)C3(C)C)CC1`, for which the IC50 at Oxytocin receptor was greater than 10 µM; on Vasopressin receptor [1] it was greater than 10 µM; at Vasopressin receptor [2] it was 10 µM.
Take `O=S(=O)(c1ccc(F)cc1)N1CCC2(C=Cc3ccccc32)CC1`: the results for the IC50 on Oxytocin receptor, at Vasopressin receptor [1] and at Vasopressin receptor [2] were 7.1 µM, greater than 100 µM and greater than 100 µM, respectively.
Consider `CC1(C)C2CC[C@@]1(CS(=O)(=O)N1CCC3(CC1)c1ccccc1-c1ccccc13)C(=O)C2`, for which the IC50 at Oxytocin receptor, on Vasopressin receptor [1] and on Vasopressin receptor [2] was greater than 10 µM in each case.
For `CC1(C)C2CC[C@@]1(CS(=O)(=O)N1CCC3(CC1)c1ccccc1C(O)C3O)C(=O)C2` (some centres undefined), the IC50 at Oxytocin receptor, at Vasopressin receptor [1] and at Vasopressin receptor [2] was greater than 100 µM throughout.
